Test results taken from ChEMBL document CHEMBL3259745, “Identification of trisubstituted-pyrazol carboxamide analogs as novel and potent antagonists of farnesoid X receptor” (Bioorg Med Chem, 2014).
Blank lines part the entries; values can stand above or below the compound they belong to. Activity calls are given as the source filed them. No cut-off for these calls is given here.

Experiments:
[1] = biological target: T1, Bile acid receptor (Homo sapiens) (UniProt Q96RI1); test: Inhibition of GW4064-induced transactivation of FXR (unknown origin) expressed in HEK293T cells at 40 uM after 16 hrs by beta-lactamase reporter gene assay relative to control; assay type: cell-based; details: HEK-293T
T1 sequence (whole entry): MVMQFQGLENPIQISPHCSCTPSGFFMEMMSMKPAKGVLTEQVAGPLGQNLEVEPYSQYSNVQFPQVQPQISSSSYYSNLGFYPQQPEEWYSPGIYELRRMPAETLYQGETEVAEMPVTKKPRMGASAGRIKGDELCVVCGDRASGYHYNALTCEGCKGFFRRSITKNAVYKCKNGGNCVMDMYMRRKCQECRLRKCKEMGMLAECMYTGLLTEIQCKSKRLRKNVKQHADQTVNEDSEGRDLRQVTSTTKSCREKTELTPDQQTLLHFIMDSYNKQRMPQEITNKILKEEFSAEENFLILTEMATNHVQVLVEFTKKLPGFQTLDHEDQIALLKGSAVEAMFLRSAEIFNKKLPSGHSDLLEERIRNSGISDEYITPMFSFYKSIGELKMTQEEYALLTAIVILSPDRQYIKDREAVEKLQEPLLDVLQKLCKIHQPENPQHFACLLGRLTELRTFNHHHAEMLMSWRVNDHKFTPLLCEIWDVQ

[2] = Cytotoxicity against HEK293T cells expressing FXR and beta-lactamase genes assessed as inhibition of cell viability at 40 uM after 16 hrs by CellTiter-Glo luminescent assay relative to control; assay type: cell-based, HEK-293T; details: human, read-out: INH
Summary of the method: (§1)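 Viability run alongside the agonist assay in the same GeneBLAzer FXR HEK 293T cells: 20,000 cells/well in phenol red-free DMEM with 2% charcoal/dextran-treated FBS, 0.5% DMSO, 16 h at 37°C. Cooled 20 min, then CellTiter-Glo added for 20 min in dark; luminescence read.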

[3] = biological target: T1, Bile acid receptor (Homo sapiens); test: Antagonist activity at human GST-tagged FXR at 1.48 uM after 20 mins by TR-FRET assay relative to control
[4] = biological target: T1, Bile acid receptor (Homo sapiens); test: Agonist activity at human FXR
[5] = biological target: T1, Bile acid receptor (Homo sapiens); test: Agonist activity at FXR (unknown origin) expressed in HEK293T cells after 16 hrs by beta-lactamase reporter gene assay relative to control; assay type: cell-based; details: HEK-293T
[6] = biological target: T1, Bile acid receptor (Homo sapiens); test: Inhibition of GW4064-induced transactivation of FXR (unknown origin) expressed in HEK293T cells at 1 uM after 16 hrs by beta-lactamase reporter gene assay relative to control; assay type: cell-based; details: HEK-293T
[7] = biological target: T1, Bile acid receptor (Homo sapiens); test: Inhibition of GW4064-induced transactivation of FXR (unknown origin) expressed in HEK293T cells at 20 uM after 16 hrs by beta-lactamase reporter gene assay relative to control; assay type: cell-based; details: HEK-293T
[8] = biological target: T1, Bile acid receptor (Homo sapiens); test: Antagonist activity at human GST-tagged FXR at 40 uM after 20 mins by TR-FRET assay relative to control
[9] = biological target: T1, Bile acid receptor (Homo sapiens); test: Antagonist activity at human GST-tagged FXR at 164 nM after 20 mins by TR-FRET assay relative to control
[10] = biological target: T1, Bile acid receptor (Homo sapiens); test: Ratio of E16 IC50 to compound IC50 for human GST-tagged FXR after 20 mins by TR-FRET assay
[11] = biological target: T1, Bile acid receptor (Homo sapiens); test: Ratio of E16 IC50 to compound IC50 for transactivation of FXR (unknown origin) expressed in HEK293T cells after 16 hrs by beta-lactamase reporter gene assay; assay type: cell-based; details: HEK-293T
[12] = biological target: T1, Bile acid receptor (Homo sapiens); test: Antagonist activity at human GST-tagged FXR at 1.5 uM after 20 mins by TR-FRET assay relative to control
[13] = biological target: T2, Bile acid receptor (Homo sapiens, UniProt Q96RI1); test: Antagonist activity at human GST-tagged FXR after 20 mins by TR-FRET assay
T2 sequence (Q96RI1 whole entry): T1 sequence (whole entry)

[14] = biological target: T2, Bile acid receptor; test: Inhibition of GW4064-induced transactivation of FXR (unknown origin) expressed in HEK293T cells after 16 hrs by beta-lactamase reporter gene assay; assay type: cell-based, HEK-293T
[15] = biological target: T1, Bile acid receptor (Homo sapiens); details: 4.44 uM
[16] = Cytotoxicity against HEK293T cells expressing FXR and beta-lactamase genes assessed as inhibition of cell viability at 13.3 uM after 16 hrs by CellTiter-Glo luminescent assay relative to control; assay type: cell-based, HEK-293T; details: human, read-out: INH; summary of the method: as §1
[17] = Cytotoxicity against HEK293T cells expressing FXR and beta-lactamase genes assessed as inhibition of cell viability at 4.4 uM after 16 hrs by CellTiter-Glo luminescent assay relative to control; assay type: cell-based, HEK-293T; details: human, read-out: INH; summary of the method: as §1

Structure (SMILES): CCN(CC)S(=O)(=O)c1cc(NC(=O)c2cnn(-c3cccnc3)c2)ccc1C
inhibition [1]: 24%
cytotoxicity at 16 h, 40 µM [2]: 10.3%
inhibition [3]: 23%
Activity [4]: inactive

Structure (SMILES): O=C(Nc1cccc(S(=O)(=O)N2CCOCC2)c1)c1cn(-c2ccccc2)nc1-c1cccnc1
IC50 [13]: 1.3 µM
inhibition [1]: 82.3%
IC50 [14]: 10.8 µM
cytotoxicity at 16 h, 40 µM [2]: < 5%
inhibition [15]: 90.4%
Activity [4]: inactive

Structure (SMILES): Cc1ccc(-c2nn(-c3nc4ccccc4s3)cc2C(=O)Nc2ccc(C)c(S(=O)(=O)N3CCOCC3)c2)cc1
inhibition [1]: 79.1%
inhibition [9]: 102%
cytotoxicity at 16 h, 13.3 µM [16]: 11.5%
Activity [5]: inactive
Ratio IC50 [10]: 3

More lines, main results first:

inhibition [1]: 3.1%
inhibition [3]: 39.8%
Activity [5]: inactive
inhibition [6]: inactive
Structure (SMILES): COc1cccc(Cn2cc(CNc3ccc(C)c(S(=O)(=O)N4CCOCC4)c3)c(-c3cccc(OC)c3)n2)c1
cytotoxicity at 16 h, 40 µM [2]: < 5%

inhibition [7]: 2.4%
inhibition [8]: 80.3%
Activity [5]: inactive
inhibition [6]: inactive
Structure (SMILES): COc1cccc(Cn2cc(C(=O)N(C)c3ccc(C)c(S(=O)(=O)N4CCOCC4)c3)c(C(C)C)n2)c1
cytotoxicity at 16 h, 40 µM [2]: 13.5%

inhibition [1]: 98.9%
inhibition [9]: 130%
Activity [5]: inactive
Ratio IC50 [10]: 5.26
Ratio IC50 [11]: 4.59
Structure (SMILES): COc1cccc(Cn2cc(C(=O)Nc3ccc(C)c(S(=O)(=O)N4CCOCC4)c3)c(-c3ccc(C)cc3)n2)c1
cytotoxicity at 16 h, 40 µM [2]: < 5%

inhibition [1]: 100%
inhibition [12]: 105%
Activity [5]: inactive
Structure (SMILES): Cc1ccc(-c2nn(CC3CC3)cc2C(=O)Nc2ccc(C)c(S(=O)(=O)N3CCOCC3)c2)cc1
cytotoxicity at 16 h, 40 µM [2]: < 5%

inhibition [7]: 97.9%
inhibition [12]: 130%
Activity [5]: inactive
Structure (SMILES): CCCCn1cc(C(=O)Nc2ccc(C)c(S(=O)(=O)N3CCOCC3)c2)c(-c2ccc(C)cc2)n1
cytotoxicity at 16 h, 4.4 µM [17]: 10.3%
